This is an account of results in ChEMBL document CHEMBL1955799, “Cyclic dipeptides exhibit potency for scavenging radicals” (Bioorg Med Chem, 2012).

Holding throughout (type): functional
The nature of test [1]: Antioxidant activity assessed as superoxide radical scavenging activity at 2.5 mM by electron spin resonance method. In short, it runs like this:
(§1)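 ESR spectrometry of radical signal, same settings for hydroxyl and superoxide radicals: magnetic field 335.7 ± 5 mT, power 4 mW at 9.414 GHz, modulation 100 kHz 1 × 0.079 mT, response 0.1 s, amplitude 160, sweep time 2 min, 25 °C. Activity is expressed as % inhibition of the radical signal.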

A short description of test [2]: Antioxidant activity assessed as hydroxyl radical scavenging activity at 2.5 mM by electron spin resonance method. In short, it runs like this:
as §1

A short description of test [3]: Antioxidant activity assessed as hydroxyl radical scavenging activity by electron spin resonance method. The procedure, abridged:
as §1

The nature of test [4]: Antioxidant activity assessed as superoxide radical scavenging activity by electron spin resonance method. The procedure, abridged:
as §1

As usually defined, the inhibition is the drop in the measured response relative to a control, in per cent. Consider `CC(C)C[C@@H]1NC(=O)[C@H](Cc2ccccc2)NC1=O`, for which the inhibition in test [1] amounted to 0%; in test [2], 23.5%.

In general, IC50 refers to the concentration that gives 50% inhibition. Take `CC(C)C[C@@H]1NC(=O)[C@H](Cc2c[nH]c3ccccc23)NC1=O`: the IC50 in test [3] was 1800 µM. For the same compound, the inhibition in test [1] is 0%; in test [2], 66%.

Turning to `CC(C)C[C@@H]1NC(=O)[C@H](Cc2cnc[nH]2)NC1=O`, the IC50 in test [3] was 850 µM. The inhibition in test [1] worked out at 0%; in test [2], 83.9%.

Consider `CC(C)C[C@@H]1NC(=O)[C@H](CCC(=O)O)NC1=O`, for which the IC50 in test [3] is 80 µM. Further, the inhibition in test [1] was 0%; in test [2] it was 97.8%.

Take `CC(C)C[C@@H]1NC(=O)[C@H](CO)NC1=O`: the IC50 in test [3] is 1000 µM. Further, the inhibition came out at 0% in test [1] and 95.2% in test [2].

Regarding `CC(C)C[C@@H]1NC(=O)[C@H](C(C)C)NC1=O`, the figures for the inhibition in test [1] and in test [2] were 0% and 12.3%, respectively.

On to `CC(C)C[C@@H]1NC(=O)[C@H](C)NC1=O`, for which the inhibition in test [1] was determined as 0%.

For the compound `CC(C)C[C@@H]1NC(=O)[C@H](CC(=O)O)NC1=O`, in test [3], the IC50 is 4 µM. The inhibition turned out to be 0% in test [1] and 95% in test [2].

Consider VITAMIN E, for which the inhibition was 32.3% in test [1] and 37.7% in test [2].

With `CC(C)C[C@@H]1NC(=O)CNC1=O`, the inhibition in test [1] and in test [2] was 0% each time.

As to `CC(C)C[C@@H]1NC(=O)[C@H](CS)NC1=O`, the IC50 in test [3] amounted to 100 µM; in test [4], 880 µM. Further, the inhibition in test [1] is 83.3%; in test [2], 88.9%.

For `CC(C)C[C@@H]1NC(=O)[C@H](CCC(N)=O)NC1=O`, the inhibition in test [1] is 0%; in test [2], 19%.

In the case of `CC(C)C[C@@H]1NC(=O)[C@@H]2CCCN2C1=O`, the IC50 in test [3] worked out at 1100 µM. The inhibition in test [1] was determined as 0%; in test [2] it was 86.2%.

As to `CC(C)C[C@@H]1NC(=O)[C@H]([C@@H](C)O)NC1=O`, the inhibition in test [1] and in test [2] was 0% each time.

In the case of `CC(C)C[C@@H]1NC(=O)[C@H](CC(C)C)NC1=O`, the figures for the inhibition in test [1] and in test [2] were 0% and 26%, respectively.

Consider `CC(C)C[C@@H]1NC(=O)[C@H](CC(N)=O)NC1=O`, for which the IC50 in test [3] was 170 µM. The inhibition was 0% in test [1] and 96% in test [2].

On to `CC(C)C[C@@H]1NC(=O)[C@H](CCCCN)NC1=O`, for which the IC50 in test [3] is 160 µM. In addition, the inhibition was 0% in test [1] and 96% in test [2].

As for `CSCC[C@@H]1NC(=O)[C@H](CC(C)C)NC1=O`, the IC50 in test [3] stood at 800 µM. Also, the inhibition was found to be 0% in test [1] and 79% in test [2].
